ChEMBL document CHEMBL1153939, “Novel antagonists of serotonin-4 receptors: synthesis and biological evaluation of pyrrolothienopyrazines” (Bioorg Med Chem, 2009)

Assays:
[1] = molecular target: 5-hydroxytryptamine receptor 4 (Cavia porcellus) (UniProt O70528); experiment: Displacement of [3H]GR-113808 from 5HT4 receptor in guinea pig striatum membrane at 10 nM; format: cell membranes
Method in brief: (§1)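 Guinea pig membranes (15 µg protein/mL) incubated 30 min at 37 °C with 0.6 nM [3H]GR113808 in 50 mM HEPES, pH 7.4, with fixed test concentrations. Nonspecific binding defined with 10 µM serotonin.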

[2] = molecular target: 5-hydroxytryptamine receptor 4 (Cavia porcellus, UniProt O70528); experiment: Displacement of [3H]GR-113808 from 5HT4 receptor in guinea pig striatum membrane; format: cell membranes; method in brief: as §1
[3] = molecular target: 5-hydroxytryptamine receptor 4 (Mus musculus) (UniProt P97288); experiment: Agonist activity at mouse 5HT4a receptor expressed in african green monkey COS7 cells assessed as cAMP release relative to serotonin; format: functional, cell-based; conditions: COS-7
Method in brief: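 Mouse 5-HT4(a) receptor transfected by electroporation into COS-7 cells (560 fmol/mg protein). Cells labelled 2 h at 37 °C with [3H]adenine, then exposed to increasing concentrations of test agent in 0.75 mM IBMX and 0.1 µM forskolin. cAMP measured as [3H]ATP→[3H]cAMP conversion after Dowex/alumina separation. Expressed as % of maximal 5-HT stimulation over basal. Mean of four independent experiments.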

[4] = Toxicity in ip dosed NMRI mouse; format: organism-based; conditions: in vivo
Method in brief: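 Male NMRI mice (20–24 g) given ip drug in saline (10 mL/kg), groups of 4. Behavioural and neurological changes scored against controls by a standardized observation technique at 30 min, 3 h and 24 h post-dose. Approximate LD50 derived from deaths counted at 24 h.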

Mus musculus = experiment: Antinociceptive activity against acetic acid-induced writhing in NMRI mouse assessed as number of stretches at 0.1 mg/kg, ip by writhing test; format: functional; conditions: route intraperitoneal
Method in brief: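 Groups of 8 male NMRI mice (20–24 g). Compound or reference given ip in saline (10 mL/kg) 15 min before ip 0.6% aqueous acetic acid (10 mL/kg). Stretches (back arching, pelvic rotation, hind-limb extension) counted over 10 min, beginning 10 min after acid. ANOVA + Fisher PLSD versus control.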

[5] = molecular target: T1, 5-hydroxytryptamine receptor 3A (Homo sapiens, UniProt P46098); experiment: Antagonist activity at 5HT3 receptor in hybrid NG108-15 cells assessed as inhibition of 5HT-induced current by electrophysiology; format: functional, cell-based
T1 sequence (P46098 whole entry): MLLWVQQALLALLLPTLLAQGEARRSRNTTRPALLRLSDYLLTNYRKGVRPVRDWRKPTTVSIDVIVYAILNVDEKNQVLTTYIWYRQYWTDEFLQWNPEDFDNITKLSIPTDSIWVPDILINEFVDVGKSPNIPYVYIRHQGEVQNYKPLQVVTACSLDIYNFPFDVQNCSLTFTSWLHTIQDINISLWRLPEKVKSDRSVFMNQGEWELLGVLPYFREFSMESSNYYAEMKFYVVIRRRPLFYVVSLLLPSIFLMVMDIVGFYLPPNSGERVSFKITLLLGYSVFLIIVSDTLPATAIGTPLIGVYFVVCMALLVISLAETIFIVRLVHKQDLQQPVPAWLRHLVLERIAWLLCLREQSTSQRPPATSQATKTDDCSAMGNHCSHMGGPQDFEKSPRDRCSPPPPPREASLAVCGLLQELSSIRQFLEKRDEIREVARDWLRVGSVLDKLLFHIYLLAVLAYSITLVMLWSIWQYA
Method in brief: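 NG108-15 cells grown in DMEM-HG with 5% FBS and HAT, then differentiated on polylysine glass with 2% DMSO for 48 h followed by ≥24 h with 1 mM dibutyryl-cAMP. Whole-cell recording at −60 mV in HEPES saline, pH 7.3, with a CsCl/CsMeSO3 pipette solution. 5-HT 50 µM applied by gravity every 2.5 min.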

[6] = molecular target: T2, 5-hydroxytryptamine receptor 1A (Homo sapiens, UniProt P08908); experiment: Displacement of [3H]8OH-DPAT from human recombinant 5HT1A receptor
T2 sequence (P08908 whole entry): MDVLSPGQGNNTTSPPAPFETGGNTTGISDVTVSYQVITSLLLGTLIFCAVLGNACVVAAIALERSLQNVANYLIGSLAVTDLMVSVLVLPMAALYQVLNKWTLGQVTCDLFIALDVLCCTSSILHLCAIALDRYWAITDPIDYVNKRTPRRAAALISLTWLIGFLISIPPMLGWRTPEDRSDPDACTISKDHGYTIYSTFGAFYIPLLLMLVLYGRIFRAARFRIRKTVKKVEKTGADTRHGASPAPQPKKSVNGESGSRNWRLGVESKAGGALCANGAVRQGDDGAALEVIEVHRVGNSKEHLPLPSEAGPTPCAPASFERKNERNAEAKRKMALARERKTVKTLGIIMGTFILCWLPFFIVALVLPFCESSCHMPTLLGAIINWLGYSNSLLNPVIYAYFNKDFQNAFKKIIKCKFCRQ

[7] = molecular target: 5-hydroxytryptamine receptor 1D (Rattus norvegicus, UniProt P28565); experiment: Displacement of [3H]5OH-tryptamine rat recombinant 5HT1D receptor
[8] = molecular target: T1, 5-hydroxytryptamine receptor 3A; experiment: Displacement of [3H]granisetron from human recombinant 5HT3 receptor
[9] = molecular target: Alpha-1A adrenergic receptor (Homo sapiens, UniProt P35348); experiment: Displacement of [3H]prazosin form human recombinant alpha1A adrenergic receptor
[10] = molecular target: Alpha-2A adrenergic receptor (Homo sapiens, UniProt P08913); experiment: Displacement of [3H]RX821002 form human recombinant alpha2A adrenergic receptor
[11] = molecular target: Alpha-2B adrenergic receptor (Homo sapiens, UniProt P18089); experiment: Displacement of [3H]RX821002 form human recombinant alpha2B adrenergic receptor
[12] = molecular target: Alpha-2C adrenergic receptor (Homo sapiens, UniProt P18825); experiment: Displacement of [3H]RX821002 form human recombinant Alpha-2C adrenergic receptor
Alpha-2C adrenergic receptor, sequence (P18825 whole entry): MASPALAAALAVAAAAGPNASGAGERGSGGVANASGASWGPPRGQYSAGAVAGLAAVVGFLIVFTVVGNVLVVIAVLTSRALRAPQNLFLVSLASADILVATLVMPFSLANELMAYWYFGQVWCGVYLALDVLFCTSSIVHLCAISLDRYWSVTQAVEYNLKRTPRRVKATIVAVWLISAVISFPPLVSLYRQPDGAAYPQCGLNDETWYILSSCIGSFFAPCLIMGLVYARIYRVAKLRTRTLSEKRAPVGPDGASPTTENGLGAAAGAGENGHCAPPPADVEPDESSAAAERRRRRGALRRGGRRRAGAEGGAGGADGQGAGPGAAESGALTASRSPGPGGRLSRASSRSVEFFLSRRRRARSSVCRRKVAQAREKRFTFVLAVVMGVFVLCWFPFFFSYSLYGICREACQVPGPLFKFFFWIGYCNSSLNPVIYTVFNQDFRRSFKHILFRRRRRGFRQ

5-hydroxytryptamine receptor 1D, sequence (P28565 whole entry): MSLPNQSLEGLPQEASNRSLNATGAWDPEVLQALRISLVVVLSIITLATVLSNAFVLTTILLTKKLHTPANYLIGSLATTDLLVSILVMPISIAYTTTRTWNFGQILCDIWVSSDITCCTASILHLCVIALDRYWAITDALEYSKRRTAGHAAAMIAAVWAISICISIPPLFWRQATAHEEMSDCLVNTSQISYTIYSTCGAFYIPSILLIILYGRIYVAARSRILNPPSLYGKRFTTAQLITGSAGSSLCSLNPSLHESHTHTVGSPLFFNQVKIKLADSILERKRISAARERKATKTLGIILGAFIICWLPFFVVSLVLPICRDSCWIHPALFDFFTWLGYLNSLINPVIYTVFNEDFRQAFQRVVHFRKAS
Alpha-2A adrenergic receptor, sequence (P08913 whole entry): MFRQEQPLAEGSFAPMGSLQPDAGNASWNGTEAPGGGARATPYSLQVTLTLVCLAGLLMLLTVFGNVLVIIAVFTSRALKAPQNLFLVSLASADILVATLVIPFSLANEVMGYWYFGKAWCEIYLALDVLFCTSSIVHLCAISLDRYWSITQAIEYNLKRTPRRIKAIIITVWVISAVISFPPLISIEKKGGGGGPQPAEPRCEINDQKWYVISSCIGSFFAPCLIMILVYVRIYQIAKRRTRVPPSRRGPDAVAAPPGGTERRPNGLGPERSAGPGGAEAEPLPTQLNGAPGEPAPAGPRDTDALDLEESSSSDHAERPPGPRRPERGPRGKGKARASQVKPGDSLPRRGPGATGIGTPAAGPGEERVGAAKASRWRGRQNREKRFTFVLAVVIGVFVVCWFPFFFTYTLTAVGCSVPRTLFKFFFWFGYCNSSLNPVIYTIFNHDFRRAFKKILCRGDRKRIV
Alpha-1A adrenergic receptor, sequence (P35348 whole entry): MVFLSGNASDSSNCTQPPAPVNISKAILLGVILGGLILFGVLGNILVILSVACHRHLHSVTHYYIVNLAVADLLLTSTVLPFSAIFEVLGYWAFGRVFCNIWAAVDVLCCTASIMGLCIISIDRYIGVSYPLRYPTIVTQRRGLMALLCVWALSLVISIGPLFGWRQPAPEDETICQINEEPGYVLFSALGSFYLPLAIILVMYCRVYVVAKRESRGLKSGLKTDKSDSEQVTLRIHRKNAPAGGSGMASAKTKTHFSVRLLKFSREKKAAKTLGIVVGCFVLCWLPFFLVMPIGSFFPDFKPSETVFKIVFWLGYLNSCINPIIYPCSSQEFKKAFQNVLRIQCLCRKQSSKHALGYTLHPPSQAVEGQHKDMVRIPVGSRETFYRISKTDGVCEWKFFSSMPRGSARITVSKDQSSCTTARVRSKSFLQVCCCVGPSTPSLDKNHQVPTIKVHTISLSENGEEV
5-hydroxytryptamine receptor 4, sequence (O70528 whole entry): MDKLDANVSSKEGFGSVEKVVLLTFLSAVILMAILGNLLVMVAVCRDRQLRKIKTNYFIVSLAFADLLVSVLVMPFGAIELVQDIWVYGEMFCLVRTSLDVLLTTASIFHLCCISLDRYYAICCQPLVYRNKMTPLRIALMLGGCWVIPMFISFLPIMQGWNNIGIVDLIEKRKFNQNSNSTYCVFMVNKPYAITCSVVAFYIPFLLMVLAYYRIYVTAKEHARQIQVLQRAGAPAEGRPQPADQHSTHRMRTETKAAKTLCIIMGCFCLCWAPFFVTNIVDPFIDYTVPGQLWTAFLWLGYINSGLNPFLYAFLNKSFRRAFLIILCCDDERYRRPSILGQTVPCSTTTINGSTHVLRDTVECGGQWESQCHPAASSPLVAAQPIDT
5-hydroxytryptamine receptor 4 (Cavia porcellus), sequence (O70528 whole entry): as above
Alpha-2B adrenergic receptor, sequence (P18089 whole entry): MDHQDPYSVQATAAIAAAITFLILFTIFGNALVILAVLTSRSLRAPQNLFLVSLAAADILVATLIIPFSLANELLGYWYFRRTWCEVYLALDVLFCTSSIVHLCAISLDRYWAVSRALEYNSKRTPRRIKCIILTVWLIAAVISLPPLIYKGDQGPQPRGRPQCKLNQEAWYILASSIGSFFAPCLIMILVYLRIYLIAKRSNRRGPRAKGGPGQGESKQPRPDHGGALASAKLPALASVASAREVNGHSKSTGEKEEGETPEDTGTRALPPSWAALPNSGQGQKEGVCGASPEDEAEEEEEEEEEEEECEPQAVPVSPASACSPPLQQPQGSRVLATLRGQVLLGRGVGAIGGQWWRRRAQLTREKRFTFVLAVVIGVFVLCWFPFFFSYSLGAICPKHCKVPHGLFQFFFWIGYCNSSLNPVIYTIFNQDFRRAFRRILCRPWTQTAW
5-hydroxytryptamine receptor 4 (Mus musculus), sequence (P97288 whole entry): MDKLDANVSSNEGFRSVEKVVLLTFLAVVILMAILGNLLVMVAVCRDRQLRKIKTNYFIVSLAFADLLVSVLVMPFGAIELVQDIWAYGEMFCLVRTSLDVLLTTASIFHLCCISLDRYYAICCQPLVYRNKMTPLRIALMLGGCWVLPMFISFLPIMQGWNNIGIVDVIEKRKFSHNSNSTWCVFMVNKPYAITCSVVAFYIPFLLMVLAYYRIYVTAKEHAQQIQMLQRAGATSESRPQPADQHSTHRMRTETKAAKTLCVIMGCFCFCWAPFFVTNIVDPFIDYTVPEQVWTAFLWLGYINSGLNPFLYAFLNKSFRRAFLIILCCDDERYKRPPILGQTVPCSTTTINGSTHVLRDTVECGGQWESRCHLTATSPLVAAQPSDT

CCCN1CCC(COc2nc3scc(C)c3n3cccc23)CC1
inhibition [1]: 78% | Ki [2]: 0.00174 µM | Activity [3]: 20% | LD50 [4]: 200 mg/kg | Activity (Mus musculus): 12.5 | IC50 [5]: 0.385 µM | IC50 [6]: 5.01 µM | IC50 [7]: 4.57 µM | IC50 [8]: 0.00692 µM | IC50 [9]: 0.0741 µM | IC50 [10]: 0.891 µM | IC50 [11]: 0.955 µM | IC50 [12]: 0.741 µM
